# Experimental data: ChEMBL document CHEMBL4813921, “Optimization of WZ4003 as NUAK inhibitors against human colorectal cancer” (Eur J Med Chem, 2021)
# Activity calls are given as the source filed them. No cut-off for these calls is given here.
# Assays:
# SW480 [1] = assay: Antiproliferative activity against human SW480 cells at 2.5 to 10 uM measured after 48 hrs by EdU staining based assay; type: functional, cell-based; settings: dose 2.5-10 µM
# Outline: (§1)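 Cells exposed to a range of compound concentrations for 48 h, then EdU click-chemistry staining with DAPI counterstain. Confocal high-content imaging; DAPI-positive nuclei counted as total and EdU-positive as proliferating.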
# HCT-116 [2] = assay: Induction of cell cycle arrest in human HCT-116 cells assessed as reduction in accumulation at S phase at 10 uM measured after 48 hrs by PI/RNaseA staining based flow cytometry assay; type: functional
# [3] = Toxicity against BALB/c-nu/nu mouse xenografted with human SW480 cells assessed as morphological changes in heart at 10 to 20 mg/kg, ip administered every 2 days for 18 days by H and E staining based analysis; type: organism-based; settings: in vivo, 432 h, dose 10-20 mg/kg, time 18 day
# Outline: (§2)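 After 18 days of ip dosing every two days in SW480-xenografted nude mice, heart, liver, spleen, lung and kidney harvested, sectioned, HE-stained, examined at ×400.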
# SW480 [4] = assay: Induction of apoptosis in human SW480 cells assessed as viable cells at 10 uM measured after 48 hrs by Annexin V-FITC/PI staining based flow cytometry method (reference value: 93.2%); type: functional; settings: read-out: Activity
# HCT-116 [5] = assay: Inhibition of colony formation in human HCT-116 cells measured after 14 days by crystal violet staining based microcopic analysis; type: functional, cell-based; settings: dose 0.5-2 µM, time 14.0 day
# Outline: (§3)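 Clonogenic assay with 14-day exposure to a range of compound concentrations; colonies stained with crystal violet and imaged by microscopy; compared with untreated cells.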
# SW480 [6] = assay: Induction of cell cycle arrest in human SW480 cells assessed as reduction in accumulation at G1 phase at 10 uM measured after 48 hrs by PI/RNaseaA staining based flow cytometry assay; type: functional
# SW480 [7] = assay: Induction of apoptosis in human SW480 cells assessed as early apoptotic cells at 10 uM measured after 48 hrs by Annexin V-FITC/PI staining based flow cytometry method (reference value: 2.6%); type: functional
# [8] = Toxicity against BALB/c-nu/nu mouse xenografted with human SW480 cells assessed as morphological changes in liver at 10 to 20 mg/kg, ip administered every 2 days for 18 days by H and E staining based analysis; type: organism-based; settings: in vivo, 432 h, dose 10-20 mg/kg, time 18 day; outline: as §2
# U2OS [9] = assay: Induction of apoptosis in human U2OS cells assessed as early apoptotic cells at 10 uM measured after 48 hrs by Annexin V-FITC/PI staining based flow cytometry method (reference value: 2.8%); type: functional
# [10] = biological target: T1, NUAK family SNF1-like kinase 1 (Homo sapiens) (UniProt O60285); assay: Inhibition of NUAK1 (unknown origin) at 10 uM using CHKtide as substrate in presence of ATP measured after 60 mins by ADP-Glo assay
# T1 sequence (whole entry): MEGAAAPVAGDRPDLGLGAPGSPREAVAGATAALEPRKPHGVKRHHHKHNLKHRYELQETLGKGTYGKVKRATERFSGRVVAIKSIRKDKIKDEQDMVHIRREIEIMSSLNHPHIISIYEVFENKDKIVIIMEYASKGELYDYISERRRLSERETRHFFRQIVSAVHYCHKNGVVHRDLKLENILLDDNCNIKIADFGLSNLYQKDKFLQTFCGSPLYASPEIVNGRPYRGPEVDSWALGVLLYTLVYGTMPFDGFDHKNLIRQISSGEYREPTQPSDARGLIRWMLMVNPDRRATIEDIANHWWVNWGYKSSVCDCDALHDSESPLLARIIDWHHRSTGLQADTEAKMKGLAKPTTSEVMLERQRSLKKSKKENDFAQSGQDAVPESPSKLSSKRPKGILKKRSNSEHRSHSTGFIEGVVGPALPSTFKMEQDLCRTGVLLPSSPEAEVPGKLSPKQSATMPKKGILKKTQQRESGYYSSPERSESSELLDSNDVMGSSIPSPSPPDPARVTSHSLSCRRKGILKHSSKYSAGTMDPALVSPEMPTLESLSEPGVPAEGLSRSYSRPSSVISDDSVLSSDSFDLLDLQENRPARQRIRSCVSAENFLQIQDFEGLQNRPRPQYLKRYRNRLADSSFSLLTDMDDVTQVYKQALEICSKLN
# SW480 [11] = assay: Induction of apoptosis in human SW480 cells assessed as late apoptotic cells at 10 uM measured after 48 hrs by Annexin V-FITC/PI staining based flow cytometry method (reference value: 2.8%); type: functional
# SW480 [12] = assay: Antiproliferative activity against human SW480 cells assessed as reduction in cell viability at 10 uM measured after 1 to 5 days by MTT assay relative to control; type: functional, cell-based; settings: time 1-5 day
# Outline: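 MTT viability read daily over 1–5 days of exposure to 10 μM compound; mean ± SD, n = 3.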
# SW480 [13] = assay: Induction of ROS generation in human SW480 cells at 10 uM measured after 48 hrs by DCFH-DA staining based flow cytometry method; type: functional, cell-based
# Outline: (§4)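 Cells treated at 10 μM for 48 h, ROS measured by flow cytometry. Fluorescence intensity expressed relative to vehicle-treated controls; mean ± SEM from 3 independent experiments.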
# SW480 [14] = assay: Inhibition of colony formation in human SW480 cells measured after 14 days by crystal violet staining based microcopic analysis; type: functional, cell-based; settings: dose 0.5-2 µM, time 14.0 day; outline: as §3
# HCT-116 [15] = assay: Antiproliferative activity against human HCT-116 cells at 2.5 to 10 uM measured after 48 hrs by EdU staining based assay; type: functional, cell-based; settings: dose 2.5-10 µM; outline: as §1
# U2OS [16] = assay: Induction of apoptosis in human U2OS cells assessed as necrotic cells at 10 uM measured after 48 hrs by Annexin V-FITC/PI staining based flow cytometry method (reference value: 0.4%); type: functional
# SW480 [17] = assay: Induction of cell cycle arrest in human SW480 cells assessed as reduction in accumulation at S phase at 10 uM measured after 48 hrs by PI/RNaseA staining based flow cytometry assay; type: functional
# [18] = Toxicity against BALB/c-nu/nu mouse xenografted with human SW480 cells assessed as morphological changes in spleen at 10 to 20 mg/kg, ip administered every 2 days for 18 days by H and E staining based analysis; type: organism-based; settings: in vivo, 432 h, dose 10-20 mg/kg, time 18 day; outline: as §2
# U2OS [19] = assay: Induction of cell cycle arrest in human U2OS cells assessed as reduction in accumulation at G1 phase at 10 uM measured after 48 hrs by PI/RNaseA staining based flow cytometry assay; type: functional
# U2OS [20] = assay: Induction of ROS generation in human U2OS cells at 10 uM measured after 48 hrs by DCFH-DA staining based flow cytometry method; type: functional, cell-based; outline: as §4
# SW480 [21] = assay: Induction of cell cycle arrest in human SW480 cells assessed as increase in accumulation at G2/M phase at 10 uM measured after 48 hrs by PI/RNaseaA staining based flow cytometry assay; type: functional
# U2OS [22] = assay: Induction of cell cycle arrest in human U2OS cells assessed as reduction in accumulation at S phase at 10 uM measured after 48 hrs by PI/RNaseA staining based flow cytometry assay; type: functional
# [23] = Toxicity against BALB/c-nu/nu mouse xenografted with human SW480 cells assessed as body weight at 10 to 20 mg/kg, ip administered every 2 days for 18 days; type: organism-based; settings: in vivo, 432 h, dose 10-20 mg/kg, time 18 day
# Outline: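 SW480 xenografts in nude mice, randomized at 100 mm3 tumour volume into four groups of six. Dosed ip at 10 or 20 mg/kg every two days for 18 days, with vehicle group. Tumour volume and body weight recorded every two days; tumours weighed at end; means ± SD (n = 6).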
smiles,measurement,setting,value
CCC(=O)Nc1cccc(Oc2nc(Nc3ccc(N4CCN(C)CC4)cc3)ncc2Cl)c1,Activity,SW480 [1],Active
same,Activity,HCT-116 [2],Active
same,Activity,[3],Non-Toxic
same,viability at 10 µM,SW480 [4],69.8%
same,inhibition,HCT-116 [5],Dose-Dependent Effect
same,Activity,SW480 [6],Active
same,Activity,SW480 [7],16.2%
same,Activity,[8],Non-Toxic
same,Activity,U2OS [9],12.9%
same,inhibition,[10],92.9%
same,Activity,SW480 [11],10.8%
same,Activity,SW480 [12],Active
same,Activity,SW480 [13],Active
same,inhibition,SW480 [14],Dose-Dependent Effect
same,Activity,HCT-116 [15],Active
same,Activity,U2OS [16],0.6%
same,Activity,SW480 [17],Active
same,Activity,[18],Non-Toxic
same,Activity,U2OS [19],Active
same,Activity,U2OS [20],Active
same,Activity,SW480 [21],Active
same,Activity,U2OS [22],Active
same,Activity,[23],Non-Toxic
